# Results taken from ChEMBL document CHEMBL1123650, “In vivo characterization of hydroxamic acid inhibitors of 5-lipoxygenase” (J Med Chem, 1987).
# pIC50: −log10 of the molar value. Calls of active or inactive are those of the source. The calls are words filed in the database; no cut-off is given here.
# Columns and labels:
# Rattus norvegicus [1] = assay: Inhibition of leukotriene biosynthesis was determined in vivo with the rat peritoneal anaphylaxis model administered perorally at 100 mg/kg *p > 0.05; format: functional; conditions: route oral
# Outline: (§1)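 Fasted male Sprague-Dawley rats sensitized ip with rabbit anti-BSA in PBS pH 7.1, then challenged ip 3 h later with BSA (4 mg) in PBS containing 30 mM L-cysteine. Compound in 0.2% methylcellulose given by gavage 1 h before challenge; 6–8 rats per group. Peritoneal fluid collected 15 min after challenge, LTC4 measured by RIA. % inhibition vs control mean, ± SEM; significance at […].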
# Rattus norvegicus [2] = assay: Plasma concentration was evaluated for corresponding hydroxamic acid metabolite at 100 mg/kg dose peroral administration in rats after 20 min; format: functional, organism-based; design: dose 100 mg/kg
# Outline: (§2)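 Rats dosed by oral gavage, 100 mg/kg suspended in 0.2% methylcellulose (4 mL/kg). Blood taken from lateral tail vein, plasma separated. Proteins precipitated with 2 volumes methanol before reversed-phase HPLC, or plasma acidified and ether-extracted for normal-phase HPLC. Parent hydroxamate and carboxylic acid metabolite measured. Average of four determinations with range.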
# [3] = target: T1, Polyunsaturated fatty acid 5-lipoxygenase (Rattus norvegicus, UniProt P12527); assay: In vitro inhibitory activity against 5-lipoxygenase in rat RBL-1 cells; format: cell-based
# T1 sequence (P12527 whole entry): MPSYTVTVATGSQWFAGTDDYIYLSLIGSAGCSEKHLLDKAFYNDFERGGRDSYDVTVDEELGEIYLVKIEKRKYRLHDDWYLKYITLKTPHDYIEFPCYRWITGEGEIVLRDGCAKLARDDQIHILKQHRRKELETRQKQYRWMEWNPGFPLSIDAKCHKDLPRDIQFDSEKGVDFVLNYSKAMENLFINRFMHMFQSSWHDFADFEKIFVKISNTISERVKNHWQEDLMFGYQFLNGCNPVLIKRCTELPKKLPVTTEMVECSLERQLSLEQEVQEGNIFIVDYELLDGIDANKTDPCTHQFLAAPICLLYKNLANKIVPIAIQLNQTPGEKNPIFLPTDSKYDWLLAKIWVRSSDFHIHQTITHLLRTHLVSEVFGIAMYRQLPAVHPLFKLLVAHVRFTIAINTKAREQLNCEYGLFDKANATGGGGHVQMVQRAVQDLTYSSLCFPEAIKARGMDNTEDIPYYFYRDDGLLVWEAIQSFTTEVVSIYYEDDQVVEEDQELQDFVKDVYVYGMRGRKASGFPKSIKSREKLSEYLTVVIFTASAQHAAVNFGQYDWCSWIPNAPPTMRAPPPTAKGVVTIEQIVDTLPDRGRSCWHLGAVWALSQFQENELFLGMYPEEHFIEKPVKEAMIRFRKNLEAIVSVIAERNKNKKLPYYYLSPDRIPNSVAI
# Outline: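 RBL-1 cell homogenate, 20000g supernatant (from 6 × 10^4 cells) in 200-μL incubations with 2% DMSO vehicle and varied inhibitor concentrations. Reaction started with radiolabeled arachidonic acid, stopped by acidification and ether extraction. Products separated from substrate by TLC and counted by scintillation. Triplicate incubations, compared against mean of vehicle controls (n = 8). IC50 with 95% confidence limits from linear regression of % inhibition vs log concentration.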
# Rattus norvegicus [4] = assay: Plasma concentration was evaluated for corresponding carboxylic acid metabolite at 100 mg/kg dose peroral administration in rats after 60 min; format: functional, organism-based; design: dose 100 mg/kg; outline: as §2
# Rattus norvegicus [5] = assay: Inhibition of leukotriene biosynthesis was determined in vivo with the rat peritoneal anaphylaxis model administered perorally at 100 mg/kg; format: functional; conditions: route oral; outline: as §1
# Rattus norvegicus [6] = assay: Plasma concentration was evaluated for corresponding carboxylic acid metabolite at 100 mg/kg dose peroral administration in rats after 20 min; format: functional, organism-based; design: dose 100 mg/kg; outline: as §2
# Rattus norvegicus [7] = assay: Plasma concentration was evaluated for corresponding hydroxamic acid metabolite at 100 mg/kg dose peroral administration in rats after 60 min; format: functional, organism-based; design: dose 100 mg/kg; outline: as §2
# Rattus norvegicus [8] = assay: Inhibition of leukotriene biosynthesis was determined in vivo with the rat peritoneal anaphylaxis model administered perorally at 100 mg/kg; not significant; format: functional, organism-based; design: dose 100 mg/kg; outline: as §1
SMILES,inhibition in vivo at 100 mg/kg (Rattus norvegicus [1]) [%],Concentration (Rattus norvegicus [2]) [µM],pIC50 [3],Concentration (Rattus norvegicus [4]) [µM],inhibition in vivo at 100 mg/kg (Rattus norvegicus [5]) [%],Concentration (Rattus norvegicus [6]) [µM],Concentration (Rattus norvegicus [7]) [µM],inhibition (Rattus norvegicus [8])
CN(O)C(=O)/C=C/c1ccc2ccccc2c1,66,,,,,,,
CC(C)Cc1ccc(C(C)C(=O)N(C)O)cc1 (stereo not drawn),,32,6.01,36,65,41,14,
CN(O)C(=O)c1ccc2ccccc2c1,,,,,,,,inactive
CC(C)Cc1ccc(C(C(=O)N(C)O)C(C)C)cc1 (stereo not drawn),,5,,7.5,,3.7,7.9,
COc1ccc2cc(C(C)C(=O)N(C)O)ccc2c1 (stereo not drawn),,1.7,6.39,4,52,3,1.3,
CC(C)Cc1ccc(CC(=O)N(C)O)cc1,,46,,138,,162,12,
Cc1cc(C)c(-c2ccc(C(=O)NO)cc2)c(C)c1,,,,,,,,inactive
CC(C)Oc1ccc(C(C)C(=O)N(C)O)cc1 (stereo not drawn),,,5.43,,67,,38,
CC(C)Cc1ccc(/C=C/C(=O)N(C)O)cc1,,< 4,,4.5,,1.9,< 4,
CC(C(=O)N(C)O)c1ccc(OCc2ccccc2)cc1 (stereo not drawn),,8.4,6.55,51,62,16,7.9,
CC(C)Cc1ccc(C(C)(C)C(=O)N(C)O)cc1,,5.8,,< 1,,9.3,< 1,
CC(C)Cc1ccc(C(=O)N(C)O)cc1,,< 5,,404,,432,< 5,
CC(C)Cc1ccc(C(C)C(=O)N(O)C(C)C)cc1 (stereo not drawn),,< 4,,< 4,,< 4,< 4,
Cc1cc(C)c(-c2ccc(/C=C/C(=O)N(C)O)cc2)c(C)c1,,,7.66,,,,,inactive
CC(C)Cc1ccc(CCC(=O)N(C)O)cc1,,< 10,,80,,349,< 10,
CC(C)Cc1ccc(C(C)C(=O)NO)cc1 (stereo not drawn) [IBUPROXAM],,49,5.32,146,,114,27,inactive
CCCCOc1ccc(C(C)C(=O)N(C)O)cc1 (stereo not drawn),,38,6.14,50,62,40,13,
Cc1cc(C)c(-c2ccc(C(=O)N(C)O)cc2)c(C)c1,,,7.22,,41,,,
